Assay results from article PMC7293934 (Neuropharmacology, 2020).
Where “and” joins values, the source holds several entries; their conditions need not be identical. Equal entries are not always repeated. Entries after “also recorded” stand apart in the source; their conditions may differ. Where two headings read alike, the source gives them in different places.

Legend:
[1] = test system: native NMDA receptors expressed by STN neurons; format: cell-based, mouse; settings: APV 400 μM superfusion
[2] = test system: native NMDA receptors expressed by hippocampal interneurons; format: cell-based, mouse
Procedure, shortened: (§1)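 Transverse 300 μm ventral hippocampal slices were cut from P12–18 C57BL/6J mice. Recording was at 32°C in aCSF with 0.2 mM Mg2+, 20 μM DNQX and 10 μM gabazine, using a Cs-based internal. Visually identified CA1 stratum radiatum/lacunosum moleculare interneurons or CA1 pyramidal neurons were held at +40 mV, with Schaffer collateral stimulation every 30–60 s. Sequence was baseline 5–10 min, 10 μM test compound 10–15 min, then 400 μM DL-APV.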

[3] = test system: native NMDA receptors expressed by hippocampal CA1 pyramidal neurons; format: cell-based, mouse
Procedure, shortened: as §1

[4] = test system: native NMDA receptors expressed by STN neurons; format: cell-based, mouse
Procedure, shortened: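 Sagittal 300 μm slices containing STN were cut from P12–18 C57BL/6J mice of either sex. Recording was at 32°C in aCSF with 0.2 mM Mg2+, 20 μM DNQX and 10 μM gabazine, using a Cs-based internal with QX-314, at −40 mV. Internal capsule stimulation was given every 30–60 s during 5–10 min baseline, then 10–15 min vehicle (0.01% DMSO) or 10 μM test compound, then 400 μM DL-APV. Charge transfer was taken as EPSC area.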

GluN1/2A [5] = settings: read-out: glycine EC50; in the absence of PTC-174; ref Yi et al. 2016; cited from earlier work
GluN1/2D [6] = biological target: T1, GluN1/2D (Rattus norvegicus, UniProt P35439+Q62645); format: cell-based; settings: for Increase in glutamate potency / Increase in glycine potency: 10 μM modulator; for Increase in glutamate potency: 50 μM glycine; for Increase in glycine potency: 100 μM glutamate; for Increase in potencies of co-agonists glutamate and glycine: summary statement
GluN1/2C [7] = biological target: T2, GluN1/2C (Rattus norvegicus, UniProt P35439+Q00961); format: cell-based
[8] = test system: NMDA receptor-mediated responses of STN neurons; settings: ref Swanger et al., 2015; cited from earlier work
recombinant GluN1/2A/2C = settings: ref Bhattacharya et al., 2018; cited from earlier work
[9] = test system: hippocampal CA1 pyramidal neurons; settings: ref Perszyk et al., 2016; cited from earlier work
hippocampal interneurons = settings: ref Perszyk et al., 2016; cited from earlier work
GluN1/2A [10] = biological target: GluN1/2A (Rattus norvegicus, UniProt P35439+Q00959); format: cell-based
Procedure, shortened: (§2)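 Rat GluN1 with GluN2A or GluN2B was expressed from cRNA in Xenopus oocytes. Oocytes were used 2–4 days later and preinjected with 50 mM BAPTA 10–30 min before recording. Two-electrode voltage clamp was at −40 mV and 21–23°C in Ba2+-containing solution, pH 7.4. […] Responses as % of agonist alone were Hill-fitted for EC50, nH and maximal modulation. At least 4 oocytes from ≥2 frogs were used.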

GluN1/2D [11] = biological target: T1, GluN1/2D; assay: Fast-application whole-cell patch-clamp electrophysiology, HEK293 cells; format: cell-based; settings: 10 μM glycine
Procedure, shortened: (§3)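 HEK293 cells on poly-D-lysine coverslips in DMEM with 10% dialyzed FBS were calcium-phosphate transfected with GFP, GluN1 and GluN2 cDNAs (1:1:1), with 200 μM D,L-APV and 200 μM 7-chlorokynurenic acid in the medium. About 24 h later, whole-cell recordings were made at 20°C and −60 mV on lifted cells using piezo-driven theta-glass exchange. Cells were accepted at <1000 pA and <10 MΩ series resistance.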

GluN1/2B = GluN1/2B (Rattus norvegicus, UniProt P35439+Q00960); format: cell-based
Procedure, shortened: as §2

[12] = biological target: GluN1/2AC1/2BC2 (triheteromeric GluN1/2A/2B) (Rattus norvegicus, UniProt P35439+Q00959+Q00960); format: cell-based
[13] = biological target: GluN1/2AC1/2CC2-NK (triheteromeric GluN1/2A/2C) (Rattus norvegicus, UniProt P35439+Q00959+Q00961, N612K); format: cell-based; settings: Hill slope; in the presence of 1 mM Mg2+
[14] = biological target: GluN1/2BC1/2DC2 (triheteromeric GluN1/2B/2D) (Rattus norvegicus, UniProt P35439+Q00960+Q62645); format: cell-based; settings: Hill slope of PTC-174 concentration-response
[15] = CNS exposure after systemic administration; format: in vivo; settings: no data shown
[16] = test system: kainate (GluK1–2) receptors; format: cell-based; settings: 10 μM PTC-174; activated by 100 μM glutamate; concanavalin A pre-incubation
Procedure, shortened: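 Oocytes expressing GluK1 or GluK2 were incubated 10 min in 1 mg/ml concanavalin A in recording solution. They were then clamped at −40 mV at 21–23°C in Ba2+-containing solution, pH 7.4. […] Responses were normalized to control without test compound, from 5–8 oocytes.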

AMPA (GluA1–4) receptors = assay: Two-electrode voltage-clamp electrophysiology, selectivity over AMPA receptors; format: cell-based; settings: 10 μM PTC-174; activated by 30 μM kainate
Procedure, shortened: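 GluA1–4 AMPA receptors were expressed from cRNA in Xenopus oocytes. Two-electrode voltage clamp was at −40 mV and 21–23°C in Ba2+-containing solution, pH 7.4. Currents were evoked by 30 μM kainate with and without 10 μM test compound (DMSO <0.1%). Responses were normalized to control without test compound, from 5–8 oocytes.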

GluN1/2CC1/2CC2-NK = GluN1/2CC1/2CC2-NK (Rattus norvegicus, UniProt P35439+Q00961, N612K); format: cell-based; settings: for EC50: EC50, 100 μM glutamate + 50 μM glycine; for nH: Hill slope
GluN1/2C [17] = biological target: T2, GluN1/2C; assay: Fast-application whole-cell patch-clamp electrophysiology, HEK293 cells; format: cell-based; settings: 10 μM PTC-174 continuous; 3–5 ms 1 mM glutamate; 10 μM glycine
Procedure, shortened: as §3

[18] = control (no modulator), continuous 50 μM glycine
[19] = 10 μM PTC-174, 10 μM glutamate + 1 μM glycine
[20] = Hill slope of PTC-174 concentration-response
[21] = 100 μM glutamate + 50 μM glycine
[22] = relative to the response activated by glutamate + glycine + PTC-174

T2 sequence (Q00961 20-1237, other chains not shown): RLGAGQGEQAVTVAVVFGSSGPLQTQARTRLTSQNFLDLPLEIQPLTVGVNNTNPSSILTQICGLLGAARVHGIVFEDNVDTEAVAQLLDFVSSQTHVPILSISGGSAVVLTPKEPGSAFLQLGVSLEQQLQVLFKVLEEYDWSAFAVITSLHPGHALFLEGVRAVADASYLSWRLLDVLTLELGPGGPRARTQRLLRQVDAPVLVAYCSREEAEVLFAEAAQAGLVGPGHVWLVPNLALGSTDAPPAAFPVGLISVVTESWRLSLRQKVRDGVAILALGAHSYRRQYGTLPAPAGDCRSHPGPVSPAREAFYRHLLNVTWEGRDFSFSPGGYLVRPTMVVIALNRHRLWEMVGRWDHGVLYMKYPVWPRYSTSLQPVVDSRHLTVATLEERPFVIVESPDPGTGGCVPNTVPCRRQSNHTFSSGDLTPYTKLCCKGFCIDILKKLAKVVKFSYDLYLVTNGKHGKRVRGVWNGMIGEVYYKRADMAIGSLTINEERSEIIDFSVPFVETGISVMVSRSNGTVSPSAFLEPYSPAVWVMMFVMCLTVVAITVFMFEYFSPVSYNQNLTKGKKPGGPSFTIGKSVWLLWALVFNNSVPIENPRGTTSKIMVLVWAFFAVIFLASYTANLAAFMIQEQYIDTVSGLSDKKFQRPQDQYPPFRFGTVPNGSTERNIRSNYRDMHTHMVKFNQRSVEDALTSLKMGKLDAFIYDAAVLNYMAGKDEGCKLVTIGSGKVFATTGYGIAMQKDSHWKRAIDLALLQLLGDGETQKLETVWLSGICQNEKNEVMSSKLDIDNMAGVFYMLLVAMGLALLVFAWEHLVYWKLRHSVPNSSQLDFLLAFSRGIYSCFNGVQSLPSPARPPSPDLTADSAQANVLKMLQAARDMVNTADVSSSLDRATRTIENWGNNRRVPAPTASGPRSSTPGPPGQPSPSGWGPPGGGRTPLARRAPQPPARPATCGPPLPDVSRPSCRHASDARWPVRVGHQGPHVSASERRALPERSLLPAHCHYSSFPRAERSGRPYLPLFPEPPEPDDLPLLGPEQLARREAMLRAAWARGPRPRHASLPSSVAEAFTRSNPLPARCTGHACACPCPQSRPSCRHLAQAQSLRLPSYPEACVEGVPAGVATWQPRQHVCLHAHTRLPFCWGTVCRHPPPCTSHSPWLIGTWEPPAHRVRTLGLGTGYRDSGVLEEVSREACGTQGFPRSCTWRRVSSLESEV
GluN1/2AC1/2BC2 (triheteromeric GluN1/2A/2B), sequence (Q00959 23-1464, other chains not shown): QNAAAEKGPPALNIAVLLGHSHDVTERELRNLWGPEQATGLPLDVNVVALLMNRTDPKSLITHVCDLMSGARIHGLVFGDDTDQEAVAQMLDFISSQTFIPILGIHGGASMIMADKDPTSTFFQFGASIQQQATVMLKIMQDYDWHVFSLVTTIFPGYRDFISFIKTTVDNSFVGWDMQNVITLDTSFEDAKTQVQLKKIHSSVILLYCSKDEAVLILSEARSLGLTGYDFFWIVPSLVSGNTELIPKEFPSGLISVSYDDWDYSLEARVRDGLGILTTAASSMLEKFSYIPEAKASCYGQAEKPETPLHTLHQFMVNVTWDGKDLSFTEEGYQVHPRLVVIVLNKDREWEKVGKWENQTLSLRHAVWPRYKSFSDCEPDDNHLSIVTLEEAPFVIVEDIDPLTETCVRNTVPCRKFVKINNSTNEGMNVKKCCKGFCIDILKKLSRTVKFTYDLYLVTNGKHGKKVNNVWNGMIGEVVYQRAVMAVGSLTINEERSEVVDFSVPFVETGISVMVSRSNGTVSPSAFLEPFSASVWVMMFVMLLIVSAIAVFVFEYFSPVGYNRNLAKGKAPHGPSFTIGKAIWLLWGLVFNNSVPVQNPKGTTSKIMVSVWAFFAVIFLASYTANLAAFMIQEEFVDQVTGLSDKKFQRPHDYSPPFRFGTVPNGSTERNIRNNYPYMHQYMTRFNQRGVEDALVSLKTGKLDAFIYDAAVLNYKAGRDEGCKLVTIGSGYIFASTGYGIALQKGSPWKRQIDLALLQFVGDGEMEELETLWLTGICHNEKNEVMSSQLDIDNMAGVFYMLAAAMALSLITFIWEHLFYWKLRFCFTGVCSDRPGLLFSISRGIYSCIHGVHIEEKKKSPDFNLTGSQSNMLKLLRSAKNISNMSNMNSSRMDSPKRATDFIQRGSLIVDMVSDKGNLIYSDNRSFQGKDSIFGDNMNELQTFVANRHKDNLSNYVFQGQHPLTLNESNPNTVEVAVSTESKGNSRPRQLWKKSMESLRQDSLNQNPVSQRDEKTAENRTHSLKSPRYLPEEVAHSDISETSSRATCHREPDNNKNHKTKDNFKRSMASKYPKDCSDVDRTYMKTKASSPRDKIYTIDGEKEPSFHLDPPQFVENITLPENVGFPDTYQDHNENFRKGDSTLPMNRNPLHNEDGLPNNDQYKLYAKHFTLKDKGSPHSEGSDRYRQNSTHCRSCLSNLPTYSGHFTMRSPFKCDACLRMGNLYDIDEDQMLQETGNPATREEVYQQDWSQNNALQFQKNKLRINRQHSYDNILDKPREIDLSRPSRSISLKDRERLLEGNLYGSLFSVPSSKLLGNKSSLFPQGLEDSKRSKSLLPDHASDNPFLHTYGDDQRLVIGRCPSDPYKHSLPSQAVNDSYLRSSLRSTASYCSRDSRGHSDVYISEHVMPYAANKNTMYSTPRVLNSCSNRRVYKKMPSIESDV
GluN1/2A (Rattus norvegicus, UniProt P35439+Q00959), sequence (Q00959 23-1464, other chains not shown): as above
GluN1/2CC1/2CC2-NK, sequence (Q00961 20-836 N612K, other chains not shown): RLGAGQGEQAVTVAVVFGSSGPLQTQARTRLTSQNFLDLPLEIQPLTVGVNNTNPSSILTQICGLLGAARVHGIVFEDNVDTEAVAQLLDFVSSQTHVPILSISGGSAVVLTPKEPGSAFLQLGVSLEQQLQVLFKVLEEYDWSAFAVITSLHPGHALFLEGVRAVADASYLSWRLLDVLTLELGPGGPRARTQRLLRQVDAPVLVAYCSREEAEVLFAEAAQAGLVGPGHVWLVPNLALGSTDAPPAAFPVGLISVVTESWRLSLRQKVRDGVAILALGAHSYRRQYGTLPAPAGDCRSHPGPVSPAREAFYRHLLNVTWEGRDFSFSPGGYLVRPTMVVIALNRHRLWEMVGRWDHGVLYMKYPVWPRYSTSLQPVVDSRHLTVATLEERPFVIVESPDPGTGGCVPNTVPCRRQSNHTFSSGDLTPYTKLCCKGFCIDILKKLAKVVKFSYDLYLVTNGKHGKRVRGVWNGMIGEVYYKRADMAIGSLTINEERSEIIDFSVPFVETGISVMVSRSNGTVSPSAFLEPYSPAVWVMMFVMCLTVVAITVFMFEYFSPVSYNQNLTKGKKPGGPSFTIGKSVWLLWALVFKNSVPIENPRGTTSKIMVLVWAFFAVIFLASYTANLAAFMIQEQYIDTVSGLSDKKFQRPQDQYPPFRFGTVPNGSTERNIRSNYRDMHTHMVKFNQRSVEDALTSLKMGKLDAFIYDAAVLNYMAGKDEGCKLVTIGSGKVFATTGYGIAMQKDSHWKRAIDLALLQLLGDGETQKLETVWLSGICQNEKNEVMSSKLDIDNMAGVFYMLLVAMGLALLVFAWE

NC(CCCP(=O)(O)O)C(=O)O (stereo not drawn) [APV, 2-Amino-5-phosphonovalerate, reference compound]
Effect on NMDA-evoked current [1]: eliminated; also recorded: completely blocked the response to NMDA | Effect on NMDA receptor-mediated EPSCs ([2]; APV 400 μM superfusion): completely blocked the NMDA receptor-mediated EPSCs | Effect on NMDA receptor-mediated EPSCs ([3]; APV 400 μM superfusion): completely blocked the NMDA receptor-mediated EPSCs | Effect on NMDA receptor-mediated EPSCs ([4]; APV 400 μM superfusion): completely blocked the NMDA receptor-mediated EPSCs

NCC(=O)O [glycine]
EC50 (GluN1/2A [5]): 1.1 µM

N[C@@H](CCC(=O)O)C(=O)O [glutamate, reference compound]
nH (glutamate) (GluN1/2D [6]; [18]): 1.7 and 1.5 | nH (glutamate) (GluN1/2C [7]; [18]): 1.3

COc1ccc(OCC2c3cc(OC)c(OC)cc3CCN2C(=O)c2cccc(Cl)c2)cc1 (single isomer, unassigned; (+)) [(+)-CIQ, (3-Chlorophenyl){6,7-dimethoxy-1-[(4-methoxyphenoxy)methyl]-3,4-dihydro-2(1H)-isoquinolinyl}methanone]
Effect on NMDA receptor-mediated responses of STN neurons [8]: potentiate | Efficacy relative to GluN1/2C (recombinant GluN1/2A/2C): nearly as efficacious at recombinant GluN1/2A/2C as at GluN1/2C | Effect on NMDA receptor-mediated EPSCs [9]: no effect on NMDA receptor-mediated EPSCs | Increase in glutamate potency (GluN1/2D [6]): no effect on glutamate potency | Increase in glycine potency (GluN1/2D [6]): no significant effect on glycine potency | Increase in potencies of co-agonists glutamate and glycine (GluN1/2D [6]): no effect on agonist potencies | Effect on EPSC decay time (hippocampal interneurons): did not affect the EPSC decay time

CC(C)(C)c1ccc(-c2nc3n(c(=O)c2C#N)CCCS3)cn1 [PTC-174, 8-(6-(tert-butyl)pyridin-3-yl)-6-oxo-3,4-dihydro-2H,6H-pyrimido[2,1-b][1,3]thiazine-7-carbonitrile]
Potentiation of responses at low glycine (GluN1/2A [10]; [19]): 1.6 fold | Maximal modulation (% control) (GluN1/2A [10]; 100 μM glutamate + 50 μM glycine, control = response without PTC-174, inhibition): 39 ± 4 % control | nH (GluN1/2A [10]; [20]): −1.1 | Effect on current responses (in words) (GluN1/2A [10]; maximal glutamate plus glycine): concentration-dependent partial inhibition; also recorded: partial antagonist | τfast ([2]; 10 μM PTC-174, +40 mV, baseline 113.7 ± 27.2): 147.3 ± 46.5 ms | Peak amplitude ([2]; 10 μM PTC-174, +40 mV, baseline 132.6 ± 20.1): 157 ± 23 pA and 156.6 ± 23.3 pA | τw (weighted EPSC decay time constant) ([2]; 10 μM PTC-174, +40 mV, baseline 191.6 ± 6.6): 292.0 ± 41.8 ms | τslow ([2]; 10 μM PTC-174, +40 mV, baseline 321.4 ± 36.0): 522.4 ± 154.9 ms | Potentiation of responses at low glycine (GluN1/2D [6]; [19]): ~ 10 fold | Increase in glutamate potency (GluN1/2D [6]): 2.5 fold | Increase in glycine potency (GluN1/2D [6]): 4.8 fold | Maximal modulation (% control) (GluN1/2D [6]; [21]): 1265 ± 67 % control | nH (GluN1/2D [6]; [20]): 1.2 | Maximal potentiation of current responses (GluN1/2D [6]; maximal glutamate plus glycine): > 10 fold and 13 fold | Increase in potencies of co-agonists glutamate and glycine (GluN1/2D [6]): 2- to 5 fold | Enhancement of peak responses (GluN1/2D [11]; 10 μM PTC-174 continuous, 3–5 ms 1 mM glutamate): 5.3 fold | Potentiation of response to 2 second glutamate application (GluN1/2D [11]; 10 μM PTC-174 present before and during 1 mM glutamate exposure): 6.3 fold | τfast ([3]; 10 μM PTC-174, +40 mV, baseline 56.0 ± 3.3): 64.3 ± 9.3 ms | τw (weighted EPSC decay time constant) ([3]; 10 μM PTC-174, +40 mV, baseline 150.1 ± 10.0): 187.3 ± 20.0 ms | τslow ([3]; 10 μM PTC-174, +40 mV, baseline 382.5 ± 38.8): 416.1 ± 36.9 ms | Potentiation of responses at low glycine (GluN1/2C [7]; [19]): ~ 10 fold | Increase in glycine potency (GluN1/2C [7]; 10 μM modulator, 100 μM glutamate): 4.7 fold | Maximal modulation (% control) (GluN1/2C [7]; [21]): 1095 ± 29 % control | nH (GluN1/2C [7]; [20]): 1.2 | Maximal potentiation of current responses (GluN1/2C [7]; maximal glutamate plus glycine): > 10 fold | Current response to glutamate only + PTC-174 (GluN1/2C [7]; [22]): 1.5% ± 0.1 | Current response to glycine only + PTC-174 (GluN1/2C [7]; [22]): 4.0% ± 0.9 | Increase in potencies of co-agonists glutamate and glycine (GluN1/2C [7]; summary statement): 2- to 5 fold | Potentiation of responses at low glycine (GluN1/2B; [19]): 1.8 fold | Maximal modulation (% control) (GluN1/2B; [21]): 180 ± 4 % control | nH (GluN1/2B; [20]): 1.3 | Maximal potentiation of current responses (GluN1/2B; maximal glutamate plus glycine): 1.8 fold | EC50 [12]: 19.7 ± 1.5 µM | nH [12, 20]: −1.0 | Effect on current responses (in words) ([12]; maximal glutamate plus glycine): partial inhibition; also recorded: partial antagonist | nH [13]: 1.2 | nH [14]: 1.0 | CNS exposure [15]: readily achieves CNS exposure after systemic administration | Effect on current responses [16]: did not affect current responses | Charge transfer ([4]; 10 μM PTC-174, −40 mV, baseline 12.9 ± 1.4): 15.9 ± 2.4 pA·S | τfast ([4]; 10 μM PTC-174, −40 mV, baseline 49.6 ± 5.5): 69.3 ± 10.1 ms | τw (weighted EPSC decay time constant) ([4]; 10 μM PTC-174, −40 mV, baseline 111.0 ± 7.1): 166.7 ± 21.3 ms and 166.7 ± 2.1 ms | τslow ([4]; 10 μM PTC-174, −40 mV, baseline 226.2 ± 21.8): 397.7 ± 131.5 ms | Effect on current responses (AMPA (GluA1–4) receptors): did not affect current responses | EC50 (GluN1/2CC1/2CC2-NK; in the presence of 1 mM Mg2+): 4.5 ± 0.2 µM | EC50 (GluN1/2CC1/2CC2-NK; without Mg2+): 5 ± 0.5 µM | nH (GluN1/2CC1/2CC2-NK; in the presence of 1 mM Mg2+): 1.2 | nH (GluN1/2CC1/2CC2-NK; without Mg2+): 1.4 | Enhancement of peak responses (GluN1/2C [17]): 3.7 fold
